Assay results taken from the M2OR odorant receptor database.

Columns and labels:
Details in all cases: stereoisomer not certain
UniProt Q7TR71 = biological target: T1, UniProt Q7TR71
T1 sequence (whole entry): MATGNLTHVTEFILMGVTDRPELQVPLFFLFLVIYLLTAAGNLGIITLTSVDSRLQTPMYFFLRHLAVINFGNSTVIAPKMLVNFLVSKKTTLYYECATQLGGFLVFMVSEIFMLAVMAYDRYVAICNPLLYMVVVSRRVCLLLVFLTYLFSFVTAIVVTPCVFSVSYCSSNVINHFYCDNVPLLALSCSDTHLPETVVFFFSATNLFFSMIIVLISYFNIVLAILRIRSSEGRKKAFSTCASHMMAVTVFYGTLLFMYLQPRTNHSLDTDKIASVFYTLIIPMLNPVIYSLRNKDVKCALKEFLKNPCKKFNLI
Procedure, shortened: (§1)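 Transient luciferase assays in mammalian cell lines were common, though methods varied by source. The values come from published papers and their supplementary material, with extra details from the original authors when needed. Responsive refers to a measured signal the original authors judged statistically different from baseline, and non-responsive (inactive) to the remainder.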

UniProt Q7TR79 = biological target: T2, UniProt Q7TR79
T2 sequence (whole entry): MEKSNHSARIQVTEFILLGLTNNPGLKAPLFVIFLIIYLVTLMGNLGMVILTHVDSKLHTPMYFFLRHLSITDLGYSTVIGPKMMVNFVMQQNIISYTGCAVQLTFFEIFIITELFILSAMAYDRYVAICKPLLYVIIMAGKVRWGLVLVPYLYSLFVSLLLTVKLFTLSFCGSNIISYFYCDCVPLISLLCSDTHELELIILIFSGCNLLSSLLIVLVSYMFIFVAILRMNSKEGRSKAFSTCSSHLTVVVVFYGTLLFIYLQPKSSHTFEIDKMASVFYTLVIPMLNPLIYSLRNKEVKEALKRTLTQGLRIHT
Procedure, shortened: as §1

UniProt Q7TRA3 = biological target: T3, UniProt Q7TRA3
T3 sequence (whole entry): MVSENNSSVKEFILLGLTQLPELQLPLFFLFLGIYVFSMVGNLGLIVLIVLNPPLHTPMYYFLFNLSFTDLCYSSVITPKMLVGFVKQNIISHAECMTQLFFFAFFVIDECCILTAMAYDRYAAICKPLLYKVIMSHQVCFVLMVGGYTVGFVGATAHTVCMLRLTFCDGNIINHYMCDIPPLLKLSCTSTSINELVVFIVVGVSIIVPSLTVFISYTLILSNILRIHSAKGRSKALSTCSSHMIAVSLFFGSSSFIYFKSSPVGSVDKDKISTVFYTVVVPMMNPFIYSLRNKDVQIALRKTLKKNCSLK
Procedure, shortened: as §1

UniProt Q7TRE4 = biological target: T4, UniProt Q7TRE4
T4 sequence (whole entry): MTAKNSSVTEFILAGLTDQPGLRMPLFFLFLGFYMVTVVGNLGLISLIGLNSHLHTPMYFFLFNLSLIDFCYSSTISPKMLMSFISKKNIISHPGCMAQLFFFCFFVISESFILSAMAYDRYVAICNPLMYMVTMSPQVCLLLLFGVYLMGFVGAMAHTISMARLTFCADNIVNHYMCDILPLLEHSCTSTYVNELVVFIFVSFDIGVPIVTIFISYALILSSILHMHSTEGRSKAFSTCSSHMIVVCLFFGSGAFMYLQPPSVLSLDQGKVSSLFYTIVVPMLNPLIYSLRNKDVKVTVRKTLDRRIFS
Procedure, shortened: as §1

UniProt Q7TRW1 = biological target: T5, UniProt Q7TRW1
T5 sequence (whole entry): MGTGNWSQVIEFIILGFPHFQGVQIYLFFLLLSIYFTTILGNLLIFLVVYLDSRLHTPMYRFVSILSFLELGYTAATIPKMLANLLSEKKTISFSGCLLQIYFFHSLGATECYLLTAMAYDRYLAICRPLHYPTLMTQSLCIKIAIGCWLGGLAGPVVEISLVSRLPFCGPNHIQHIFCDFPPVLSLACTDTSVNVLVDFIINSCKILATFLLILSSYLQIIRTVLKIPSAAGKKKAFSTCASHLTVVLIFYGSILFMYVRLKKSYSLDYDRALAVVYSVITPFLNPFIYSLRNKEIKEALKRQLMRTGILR
Procedure, shortened: as §1

UniProt Q7TRX0 = biological target: T6, UniProt Q7TRX0
T6 sequence (whole entry): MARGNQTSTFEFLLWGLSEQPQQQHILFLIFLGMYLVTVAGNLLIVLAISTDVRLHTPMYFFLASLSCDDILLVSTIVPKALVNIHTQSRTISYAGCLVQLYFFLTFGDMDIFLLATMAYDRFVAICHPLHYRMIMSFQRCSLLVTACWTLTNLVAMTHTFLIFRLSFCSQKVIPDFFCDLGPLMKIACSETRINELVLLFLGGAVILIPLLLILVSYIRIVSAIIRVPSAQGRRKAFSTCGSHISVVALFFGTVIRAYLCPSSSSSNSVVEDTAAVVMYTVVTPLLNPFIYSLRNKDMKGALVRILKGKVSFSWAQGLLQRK
Procedure, shortened: as §1

UniProt Q8VEU7 = biological target: T7, UniProt Q8VEU7
T7 sequence (whole entry): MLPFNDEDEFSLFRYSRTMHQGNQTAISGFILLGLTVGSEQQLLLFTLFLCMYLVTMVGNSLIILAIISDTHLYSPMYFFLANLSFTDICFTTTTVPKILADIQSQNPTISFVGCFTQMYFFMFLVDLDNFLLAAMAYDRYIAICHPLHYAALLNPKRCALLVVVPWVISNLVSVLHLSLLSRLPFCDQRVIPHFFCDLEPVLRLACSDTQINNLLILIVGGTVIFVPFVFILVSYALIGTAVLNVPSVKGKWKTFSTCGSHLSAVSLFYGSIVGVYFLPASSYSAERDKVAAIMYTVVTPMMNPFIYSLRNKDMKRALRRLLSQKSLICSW
Procedure, shortened: as §1

UniProt Q8VF05 = biological target: T8, UniProt Q8VF05
T8 sequence (whole entry): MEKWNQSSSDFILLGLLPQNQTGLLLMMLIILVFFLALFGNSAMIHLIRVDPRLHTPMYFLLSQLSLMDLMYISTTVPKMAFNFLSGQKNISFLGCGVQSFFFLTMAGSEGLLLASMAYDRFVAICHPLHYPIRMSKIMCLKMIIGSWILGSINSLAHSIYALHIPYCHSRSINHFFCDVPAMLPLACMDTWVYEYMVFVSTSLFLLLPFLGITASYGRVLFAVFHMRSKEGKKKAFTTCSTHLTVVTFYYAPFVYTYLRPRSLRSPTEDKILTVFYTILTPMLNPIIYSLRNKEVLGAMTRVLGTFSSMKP
Procedure, shortened: as §1

UniProt Q7TRM0 = biological target: T9, UniProt Q7TRM0
T9 sequence (whole entry): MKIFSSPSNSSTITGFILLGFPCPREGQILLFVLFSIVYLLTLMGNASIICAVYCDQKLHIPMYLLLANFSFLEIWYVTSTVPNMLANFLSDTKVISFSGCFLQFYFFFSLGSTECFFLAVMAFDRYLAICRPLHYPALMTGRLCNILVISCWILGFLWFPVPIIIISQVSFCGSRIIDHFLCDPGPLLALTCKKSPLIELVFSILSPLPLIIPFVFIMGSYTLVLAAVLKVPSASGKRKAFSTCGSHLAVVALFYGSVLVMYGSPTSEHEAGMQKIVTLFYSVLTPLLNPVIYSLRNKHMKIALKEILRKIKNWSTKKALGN
Procedure, shortened: as §1

UniProt Q7TRN9 = biological target: T10, UniProt Q7TRN9
T10 sequence (whole entry): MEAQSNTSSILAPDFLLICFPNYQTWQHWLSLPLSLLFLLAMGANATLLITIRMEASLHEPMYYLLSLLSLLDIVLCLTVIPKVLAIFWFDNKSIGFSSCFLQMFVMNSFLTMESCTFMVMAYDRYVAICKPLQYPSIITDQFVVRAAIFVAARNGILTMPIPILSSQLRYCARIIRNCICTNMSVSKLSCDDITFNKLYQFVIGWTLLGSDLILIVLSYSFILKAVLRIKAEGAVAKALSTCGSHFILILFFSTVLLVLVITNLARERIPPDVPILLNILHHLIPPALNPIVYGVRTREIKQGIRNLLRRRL
Procedure, shortened: as §1

UniProt Q7TRR8 = biological target: T11, UniProt Q7TRR8
T11 sequence (whole entry): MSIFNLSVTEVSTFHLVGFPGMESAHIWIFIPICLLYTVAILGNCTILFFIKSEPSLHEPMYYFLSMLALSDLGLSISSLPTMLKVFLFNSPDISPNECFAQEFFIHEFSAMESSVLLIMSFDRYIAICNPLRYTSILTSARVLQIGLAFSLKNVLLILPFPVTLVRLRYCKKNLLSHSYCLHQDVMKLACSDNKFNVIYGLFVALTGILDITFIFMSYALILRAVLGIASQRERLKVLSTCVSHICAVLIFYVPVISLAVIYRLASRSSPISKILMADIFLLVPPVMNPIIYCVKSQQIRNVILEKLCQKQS
Procedure, shortened: as §1

Measured: odorant receptor agonist call

CCCCCC1=C(C)CCC1=O
active: UniProt Q8VF05
not listed: UniProt Q7TRM0 | UniProt Q7TRN9 | UniProt Q7TRR8
inactive: all other assays above

CCCCCCC=CC=O
inactive: UniProt Q7TR79 | UniProt Q7TRX0

CCSSCC
inactive: UniProt Q7TR79 | UniProt Q7TRX0

CCCCCCCCCS
not listed: UniProt Q7TRM0 | UniProt Q7TRN9 | UniProt Q7TRR8
inactive: all other assays above

CCCCCCC(C)=O
not listed: UniProt Q7TRM0 | UniProt Q7TRN9 | UniProt Q7TRR8
inactive: all other assays above

C=C(C)C1CCC(C)C(O)C1 (stereo not drawn)
inactive: UniProt Q7TR79 | UniProt Q7TRX0

OCC=Cc1ccccc1
inactive: UniProt Q7TR79 | UniProt Q7TRX0

COC(OC)c1ccccc1
inactive: UniProt Q7TR79 | UniProt Q7TRX0

CC=Cc1ccc(OC)cc1
inactive: UniProt Q7TR79 | UniProt Q7TRX0

O=C([O-])CCCCCCC(=O)[O-].[H+].[H+]
inactive: UniProt Q7TR79 | UniProt Q7TRM0 | UniProt Q7TRN9 | UniProt Q7TRR8 | UniProt Q7TRX0

CCCCCC(=Cc1ccccc1)C(OC)OC
inactive: UniProt Q7TR79 | UniProt Q7TRX0

CCCCCC=CCCC=O
inactive: UniProt Q7TR79 | UniProt Q7TRX0

C=CCOC(=O)CCCCCC
not listed: UniProt Q7TRM0 | UniProt Q7TRN9 | UniProt Q7TRR8
inactive: all other assays above

O=C([O-])CCCCCCCC(=O)[O-].[H+].[H+]
inactive: UniProt Q7TR79 | UniProt Q7TRM0 | UniProt Q7TRN9 | UniProt Q7TRR8 | UniProt Q7TRX0
